The species entered for series [1] is Oryctolagus cuniculus. The experiment in a line: Inhibition of chymotrypsin-like activity of rabbit 20S proteasome assessed as enzyme activity recovery 24 hrs after dialysis. The method, boiled down: (§1)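 Rabbit 20S proteasome (1.4 nM final) was incubated 1 h at ambient temperature with compound or DMSO (0.1% final) in 20 mM HEPES pH 7.3, 0.5 mM EDTA, 0.05% Triton X-100, 0.035% SDS (SDS omitted for T-L). Mixtures were dialysed (MWCO 12-14000) against assay buffer at ambient temperature. Samples taken at 0, 1, 2, 5, 24 h (some also 12 h) for site activity, normalised to DMSO controls.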

A short description of series [2]: Inhibition of chymotrypsin-like activity of rabbit 20S proteasome. Details: species or system Oryctolagus cuniculus. A digest of the protocol:
(§2)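 Purified rabbit muscle 20S proteasome at 1.4 nM final. T-L used the same buffer without SDS and Boc-LRR-AMC. Serial dilutions were preincubated 5 min at 37 °C. AMC fluorescence ex 390/em 460 nm.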

Series [3] in a line: Stability in 20 mM HEPES buffer assessed as beta-lactone hydrolysis rate at pH 7.3 at 37 degC.
Series [4] can be described thus: Inhibition of caspase-like activity of rabbit 20S proteasome. Details: species or system Oryctolagus cuniculus. The method, boiled down:
as §2

The nature of series [5]: Inhibition of trypsin-like activity of rabbit 20S proteasome. Also noted: species or system Oryctolagus cuniculus. The method, boiled down: as §2
A short description of series [6]: Inhibition of caspase-like activity of human 20S proteasome.
Series [7] in a line: Inhibition of trypsin-like activity of human 20S proteasome.
Series [8] can be described thus: Inhibition of chymotrypsin-like activity of human 20S proteasome assessed as release of free AMC substrate by fluorimetry based kinetic assay.
Series [9] can be described thus: Inhibition of chymotrypsin-like activity of yeast 20S proteasome. Details: species or system Saccharomyces cerevisiae. The method, boiled down: (§3)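 Purified yeast 20S proteasome in 75 mM Tris-HCl pH 7.8 with 0.02% SDS. Serial compound dilutions were preincubated 5 min at 37 °C, then substrate was added: Suc-LLVY-AMC at 20 µM final (CT-L), Z-LLE-AMC (C-L), or Bz-VGR-AMC with SDS omitted (T-L). Cleaved AMC read at ex 390/em 460 nm.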

The species named for series [10] is Oryctolagus cuniculus. The experiment in a line: Inhibition of trypsin-like activity of rabbit 20S proteasome assessed as enzyme activity recovery 24 hrs after dialysis. The method, boiled down: as §1
For series [11], the species on record is Homo sapiens. The experiment in a line: Inhibition of trypsin-like activity of human 20S proteasome assessed as inactivation rate by fluorimetry based kinetic assay.
Series [12] can be described thus: Inhibition of chymotrypsin-like activity of human 20S proteasome.
A short description of series [13]: Inhibition of trypsin-like activity of yeast 20S proteasome. Also noted: species or system Saccharomyces cerevisiae. The method, boiled down:
as §3

For series [14], the species on record is Homo sapiens. Kind of series: Inhibition of caspase-like activity of human 20S proteasome assessed as enzyme activity recovery 12 hrs after dialysis.
Series [15] is filed under the species Homo sapiens. Kind of series: Inhibition of trypsin-like activity of human 20S proteasome assessed as enzyme activity recovery 12 hrs after dialysis.
Series [16] in a line: Inhibition of caspase-like activity of human 20S proteasome assessed as release of free AMC substrate by fluorimetry based kinetic assay.
A short description of series [17]: Inhibition of trypsin-like activity of human 20S proteasome assessed as release of free AMC substrate by fluorimetry based kinetic assay.
The species entered for series [18] is Homo sapiens. Kind of series: Inhibition of chymotrypsin-like activity of human 20S proteasome assessed as enzyme activity recovery 12 hrs after dialysis.
Series [19] is filed under the species Homo sapiens. Kind of series: Inhibition of caspase-like activity of human 20S proteasome assessed as inactivation rate by fluorimetry based kinetic assay.
For series [20], the species on record is Oryctolagus cuniculus. Kind of series: Inhibition of caspase-like activity of rabbit 20S proteasome assessed as enzyme activity recovery 24 hrs after dialysis. The method, boiled down:
as §1

The species entered for series [21] is Homo sapiens. Kind of series: Inhibition of chymotrypsin-like activity of human 20S proteasome assessed as inactivation rate by fluorimetry based kinetic assay.
A short description of series [22]: Inhibition of caspase-like activity of yeast 20S proteasome. Also noted: species or system Saccharomyces cerevisiae. A digest of the protocol: as §3
Series [23] is filed under the species Oryctolagus cuniculus. The experiment in a line: Inhibition of chymotrypsin-like activity of rabbit 20S proteasome assessed as enzyme activity recovery 12 hrs after dialysis. A digest of the protocol:
as §1

For series [24], the species on record is Oryctolagus cuniculus. Kind of series: Inhibition of caspase-like activity of rabbit 20S proteasome assessed as enzyme activity recovery 12 hrs after dialysis. A digest of the protocol:
as §1

For series [25], the species on record is Oryctolagus cuniculus. The experiment in a line: Inhibition of trypsin-like activity of rabbit 20S proteasome assessed as enzyme activity recovery 12 hrs after dialysis. A digest of the protocol: as §1

SMILES strings stand for the structures. The source made the active and inactive calls. No cut-off for these calls is given here.

`C[C@@]12OC(=O)[C@]1([C@@H](O)[C@@H]1C=CCCC1)NC(=O)[C@@H]2CCF` [FLUOROSALINOSPORAMIDE]: in the series filed under Oryctolagus cuniculus [1], the outcome was Active. This compound also returned an IC50 in series [2] of 9.2 nM. The half-life in series [3] amounted to 1.32 h.
As for `CN(C)c1cccc2c(S(=O)(=O)OCC[C@H]3C(=O)N[C@@]4([C@@H](O)[C@@H]5C=CCCC5)C(=O)O[C@@]34C)cccc12`, the values for the IC50 in series [4], in series [5] and in series [2] were 90 nM, 12 nM and 3 nM, respectively. In addition, the half-life in [3] amounted to 2.98 h.
On the same counts, the results for `C[C@@]12OC(=O)[C@]1([C@@H](O)[C@@H]1C=CCCC1)NC(=O)[C@@H]2CCBr` [BROMOSALINOSPORAMIDE] are 290 nM, 14 nM, 2.6 nM and 1.33 h.
Take `C[C@@]12OC(=O)[C@]1([C@@H](O)[C@@H]1C=CCCC1)NC(=O)[C@@H]2CCCl` [MARIZOMIB]: the IC50 in [6] is 430 nM; in series [7], 28 nM; in series [9], 2 nM; in [12] it was 3.5 nM; in [13] it was 59 nM; in series [22] it was 2600 nM. The values for the Ki in series [8], in [16] and in series [17] were 23 nM, more than 1000 nM and 97 nM, respectively. Besides, the result in the series filed under Oryctolagus cuniculus [10], in the series listed under Homo sapiens [14], in the series filed under Homo sapiens [15], in the series filed under Homo sapiens [18], in the series listed under Oryctolagus cuniculus [1] and in the series listed under Oryctolagus cuniculus [20] was Active. Further, the Activity in the series filed under Homo sapiens [11] was 0.003 s⁻¹; in the series listed under Homo sapiens [19], more than 0.02 s⁻¹; in the series listed under Homo sapiens [21] it was 0.01 s⁻¹. Also, in series [3], the half-life was 1.28 h.
Take `CCC[C@H]1C(=O)N[C@@]2([C@@H](O)[C@@H]3C=CCCC3)C(=O)O[C@@]12C`: the IC50 was found to be 1200 nM in series [4], 1100 nM in series [5] and 24 nM in series [2]. In addition, the outcome in the series filed under Oryctolagus cuniculus [23] was inactive. The half-life in [3] came to 2.85 h.
Consider `CC[C@H]1C(=O)N[C@@]2([C@@H](O)[C@@H]3C=CCCC3)C(=O)O[C@@]12C` [SALINOSPORAMIDE B], for which the IC50 in series [9] is 16 nM; in [13], 1040 nM; in [5], 610 nM; in [22], more than 20000 nM. Also, the result in the series filed under Oryctolagus cuniculus [24], in the series listed under Oryctolagus cuniculus [25] and in the series listed under Oryctolagus cuniculus [23] was inactive. Moreover, the half-life in series [3] came out at 3.17 h.
On to `C[C@@]12OC(=O)[C@@]1([C@@H](O)[C@@H]1C=CCCC1)NC(=O)[C@@H]2CCO` [hydroxysalinosporamide A], for which the IC50 in series [4] turned out to be 1200 nM; in series [5] it was 1200 nM; in series [2] it was 14 nM. Also, the outcome in the series filed under Oryctolagus cuniculus [23] was inactive. Moreover, the half-life in series [3] is 1.42 h.
Consider `C[C@@]12OC(=O)[C@]1([C@@H](O)[C@@H]1C=CCCC1)NC(=O)[C@@H]2CCI` [IODOSALINOSPORAMIDE], for which the IC50 in series [4] turned out to be 410 nM; in series [5], 13 nM; in [2], 2.8 nM. In addition, the half-life in series [3] was determined as 1.53 h.
For `C[C@H]1C(=O)N[C@@]2([C@@H](O)[C@@H]3C=CCCC3)C(=O)O[C@@]12C`, the IC50 stood at 460 nM in series [4], 370 nM in [5] and 7.5 nM in series [2]. For the same compound, the outcome in the series filed under Oryctolagus cuniculus [23] was inactive. For the same compound, the half-life in series [3] was 1.58 h.
Regarding `Cc1ccc(S(=O)(=O)OCC[C@H]2C(=O)N[C@@]3([C@@H](O)[C@@H]4C=CCCC4)C(=O)O[C@@]23C)cc1`, the IC50 in series [4] was 127 nM; in series [5] it was 9.9 nM; in [2], 2.5 nM. Moreover, in the series listed under Oryctolagus cuniculus [1], the outcome was Active. In [3], the half-life amounted to 1.25 h.
Take `C[C@@]12OC(=O)[C@]1([C@@H](O)[C@@H]1C=CCCC1)NC(=O)[C@@H]2CCOS(C)(=O)=O`: the IC50 in [4] is 870 nM; in series [5] it was 65 nM; in series [2] it was 4.3 nM. The result in the series filed under Oryctolagus cuniculus [1] was Active. In addition, the half-life in series [3] came out at 0.983 h.

The record behind these values is ChEMBL document CHEMBL1142546 (J Med Chem, 2008).
